Data as given in PMC9050340 (RSC Advances, 2020).
Values after ≈ are worked out from the molar mass of the structure shown.

Columns and labels:
[1] = cited from earlier work; for IC50, inhibition of oxidation of DPPH: from P. latifolia leaves
MTT antiproliferative = type: cell-based; conditions: human, MCF-10A cells (normal breast cell line)
MCF-7 = experiment: MTT antiproliferative; type: cell-based; conditions: Homo sapiens, MCF7, read-out: Cytotoxicity (IC50 μM) MCF-7
[2] = DPPH radical scavenging activity assay; conditions: 30 min, room temperature, ethanol
How it was run: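 Test compound in absolute ethanol (2–100 μg mL−1; 40 μg mL−1 for screening), 1 mL mixed with 2 mL of freshly prepared DPPH (20 μg mL−1 in absolute ethanol). Incubated 30 min at room temperature in the dark, then absorbance read at 517 nm against an absolute ethanol blank. Ascorbic acid as positive control. % scavenging from blank versus sample absorbance; IC50 by nonlinear regression.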

MDA-MB-231 cells = experiment: Wound-healing scratch; type: cell-based, human; conditions: MDA-MB-231, 10 μM, HGF-induced, 24 h
How it was run: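 MDA-MB-231 cells grown overnight to confluent monolayers, scratched with a pipette tip, washed twice with PBS, then fresh RPMI. Test compound (10 μM, from 10 mM DMSO stock; DMSO ≤0.1%) added in serum-free defined medium with […] HGF, in triplicate, for 24 h. Cells fixed and Giemsa-stained; wound width imaged at 0 and 24 h. % migration calculated relative to DMSO control.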

| Compound | IC50, inhibition of oxidation of DPPH [1] | IC50, DPPH radical scavenging [2] | other results |
| --- | --- | --- | --- |
| COc1cc(C2Oc3c(OC)cc(C=CC=O)cc3C(O)C2O)ccc1O (centres unmarked) [4′-hydroxy-8,3′-dimethoxy-6-acroleinylflavan-3,4-diol] | 22.5 mg/L |  |  |
| CC(CO)c1cc2c(c(O)c1O)C1=CC(=O)CC(C)(C)C1(C)C=C2 (centres unmarked) [11,12,16-trihydroxy-2-oxo-5-methyl-10-demethyl-abieta-1,[10] and 6,8,11,13-pentene] |  |  | IC50 towards DPPH assay ([1]; from P. serratifolia): 20.4 ± 1.3 mg/L (≈ 62.1 µM) |
| C[C@@H]1O[C@@H](O[C@@H]2[C@@H](O)[C@H](OCCc3ccc(O)c(O)c3)O[C@H](CO)[C@H]2OC(=O)/C=C/c2ccc(O)c(O)c2)[C@H](O)[C@H](O)[C@H]1O [Compound 5, verbascoside] |  | 17.50 ± 1.3 mg/L (≈ 28 µM) | IC50 at 48 h (MTT antiproliferative): 13.9 ± 0.69 µM; IC50 (MCF-7): 10.5 ± 0.52 µM |
| CC1(C)CC[C@]2(C(=O)O)CC[C@]3(C)C(=CC[C@@H]4[C@@]5(C)CC[C@H](O)C(C)(C)[C@@H]5CC[C@]43C)[C@@H]2C1 [Compound 10, oleanolic acid] |  |  | cell migration inhibition in wound-healing assay (MDA-MB-231 cells): suppressed |
| O=C1O[C@H]([C@@H](O)CO)C(O)=C1O [L-ascorbic acid, reference compound] |  | 10 ± 0.3 mg/L (≈ 56.8 µM) |  |
| O=C1C[C@@H](c2ccc(O)cc2)Oc2cc(O)cc(O)c21 [naringenin] | 16.0 mg/L |  |  |
